# Results as given in ChEMBL document CHEMBL1132232, “7alpha-Iodo and 7alpha-fluoro steroids as androgen receptor-mediated imaging agents” (J Med Chem, 1999).
# Assays:
# Rattus norvegicus [1] = assay: Distribution of tissue Radioactivity following Intravenous injection into castrated male rat liver at 0.5 hours time; assay type: ADME, organism-based; conditions: in vivo
# Method in brief: (§1)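 Male Sprague–Dawley rats, about 250 g, were castrated and injected the next day via the tail vein with 5.4 μCi (2.4 pmol) of 125I tracer in ethanol/saline (1:4). There were 5–6 rats per group. At 0.5, 1, 2 or 4 h, rats were ether-anesthetized and killed by exsanguination. Tissues were dissected, weighed and counted, giving % injected dose/g and prostate/blood ratios.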
# Rattus norvegicus [2] = assay: Distribution of tissue Radioactivity following Intravenous injection into castrated male rat thyroid at 0.5 hours time; assay type: ADME, organism-based, Thyroid gland; conditions: in vivo; method in brief: as §1
# Rattus norvegicus [3] = assay: Distribution of tissue Radioactivity following Intravenous injection into castrated male rat fat at 2 hours time; assay type: ADME, organism-based, Adipose tissue; conditions: in vivo; method in brief: as §1
# Rattus norvegicus [4] = assay: Distribution of tissue Radioactivity following Intravenous injection into castrated male rat spleen at 4 hours time; assay type: ADME, organism-based; conditions: in vivo; method in brief: as §1
# Rattus norvegicus [5] = assay: Distribution of tissue Radioactivity following Intravenous injection into castrated male rat lung at 1 hour time; assay type: ADME, organism-based; conditions: in vivo; method in brief: as §1
# Rattus norvegicus [6] = assay: Distribution of tissue Radioactivity following Intravenous injection into castrated male rat kidney at 1 hour time; assay type: ADME, organism-based; conditions: in vivo; method in brief: as §1
# Rattus norvegicus [7] = assay: Distribution of tissue Radioactivity following Intravenous injection into castrated male rat blood at 2 hours time; assay type: ADME, organism-based; conditions: in vivo; method in brief: as §1
# Rattus norvegicus [8] = assay: Distribution of tissue Radioactivity following Intravenous injection into castrated male rat liver at 2 hours time; assay type: ADME, organism-based; conditions: in vivo; method in brief: as §1
# Rattus norvegicus [9] = assay: Distribution of tissue Radioactivity following Intravenous injection into castrated male rat kidney at 4 hours time; assay type: ADME, organism-based; conditions: in vivo; method in brief: as §1
# Rattus norvegicus [10] = assay: Distribution of tissue Radioactivity following Intravenous injection into castrated male rat muscle at 1 hour time; assay type: ADME, organism-based; conditions: in vivo; method in brief: as §1
# Rattus norvegicus [11] = assay: Distribution of tissue Radioactivity following Intravenous injection into castrated male rat spleen at 1 hour time; assay type: ADME, organism-based; conditions: in vivo; method in brief: as §1
# Rattus norvegicus [12] = assay: Distribution of tissue Radioactivity following Intravenous injection into castrated male rat blood at 1 hour time; assay type: ADME, organism-based; conditions: in vivo; method in brief: as §1
# Rattus norvegicus [13] = assay: Distribution of tissue Radioactivity following Intravenous injection into castrated male rat thyroid at 4 hours time; assay type: ADME, organism-based, Thyroid gland; conditions: in vivo; method in brief: as §1
# Rattus norvegicus [14] = assay: Distribution of tissue Radioactivity following Intravenous injection into castrated male rat blood at 0.5 hours time; assay type: ADME, organism-based; conditions: in vivo; method in brief: as §1
# Rattus norvegicus [15] = assay: Distribution of tissue Radioactivity following Intravenous injection into castrated male rat prostate/blood at 0.5 hours time; assay type: ADME, organism-based; conditions: in vivo; method in brief: as §1
# Rattus norvegicus [16] = assay: Distribution of tissue Radioactivity following Intravenous injection into castrated male rat prostate/blood at 1 hours time; assay type: ADME, organism-based; conditions: other tissue; method in brief: as §1
# Rattus norvegicus [17] = assay: Distribution of tissue Radioactivity following Intravenous injection into castrated male rat liver at 1 hour time; assay type: ADME, organism-based; conditions: in vivo; method in brief: as §1
# Rattus norvegicus [18] = assay: Distribution of tissue Radioactivity following subcutaneous injection of […] of 5-alpha-DHT 15 min before the administration of the [125I]- tracer castrated male rat thyroid at 1 hour time; assay type: ADME, organism-based, Thyroid gland; conditions: in vivo, sc
# Rattus norvegicus [19] = assay: Distribution of tissue Radioactivity following Intravenous injection into castrated male rat blood at 4 hours time; assay type: ADME, organism-based; conditions: in vivo; method in brief: as §1
# Rattus norvegicus [20] = assay: Distribution of tissue Radioactivity following Intravenous injection into castrated male rat lung at 2 hours time; assay type: ADME, organism-based; conditions: in vivo; method in brief: as §1
# Rattus norvegicus [21] = assay: Distribution of tissue Radioactivity following Intravenous injection into castrated male rat prostate at 1 hours time; assay type: ADME, organism-based, Prostate gland; conditions: in vivo; method in brief: as §1
# Rattus norvegicus [22] = assay: Distribution of tissue Radioactivity following subcutaneous injection of […] of 5-alpha-DHT 15 min before the administration of the [125I]- tracer castrated male rat blood at 1 hour time; assay type: ADME, organism-based; conditions: in vivo, sc
# Method in brief: (§2)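 Castrated male Sprague–Dawley rats, about 250 g, received 5α-DHT subcutaneously in propylene glycol/saline (3:2) 15 min before a tail-vein 125I tracer (5.4 μCi, 2.4 pmol, in ethanol/saline 1:4). There were 5–6 rats per group. At 1 h, rats were ether-anesthetized and exsanguinated. Tissues were weighed and counted as % injected dose/g, plus the prostate/blood ratio.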
# Rattus norvegicus [23] = assay: Distribution of tissue Radioactivity following Intravenous injection into castrated male rat thyroid at 2 hours time; assay type: ADME, organism-based, Thyroid gland; conditions: in vivo; method in brief: as §1
# Rattus norvegicus [24] = assay: Distribution of tissue Radioactivity following subcutaneous injection of […] of 5-alpha-DHT 15 min before the administration of the [125I]- tracer castrated male rat muscle at 1 hour time; assay type: ADME, organism-based; conditions: in vivo, sc; method in brief: as §2
# Rattus norvegicus [25] = assay: Distribution of tissue Radioactivity following Intravenous injection into castrated male rat prostate at 4 hours time; assay type: ADME, organism-based, Prostate gland; conditions: in vivo; method in brief: as §1
# Rattus norvegicus [26] = assay: Distribution of tissue Radioactivity following Intravenous injection into castrated male rat lung at 0.5 hours time; assay type: ADME, organism-based; conditions: in vivo; method in brief: as §1
smiles,measurement,setting,value
C[C@]12CCC(=O)CC1C[C@@H](I)[C@@H]1[C@@H]2CC[C@@]2(C)[C@H]1CC[C@]2(C)O (stereo partly specified),Dose/g,Rattus norvegicus [1],0.31%
same,Biodistribution,Rattus norvegicus [2],1.58%
same,Dose/g,Rattus norvegicus [3],0.2%
same,Dose/g,Rattus norvegicus [4],0.17%
same,Biodistribution,Rattus norvegicus [5],0.24%
same,Dose/g,Rattus norvegicus [6],0.27%
same,Biodistribution,Rattus norvegicus [7],0.31%
same,Biodistribution,Rattus norvegicus [8],0.23%
same,Biodistribution,Rattus norvegicus [9],0.23%
same,Dose/g,Rattus norvegicus [10],0.07%
same,Biodistribution,Rattus norvegicus [11],0.16%
same,Biodistribution,Rattus norvegicus [12],0.33%
same,Biodistribution,Rattus norvegicus [13],9.7%
same,Dose/g,Rattus norvegicus [14],0.3%
same,Dose/g,Rattus norvegicus [15],0.7%
same,Biodistribution,Rattus norvegicus [16],1.17%
same,Biodistribution,Rattus norvegicus [17],0.29%
same,Biodistribution,Rattus norvegicus [18],3.55%
same,Dose/g,Rattus norvegicus [19],0.37%
same,Biodistribution,Rattus norvegicus [20],0.24%
same,Dose/g,Rattus norvegicus [21],0.39%
same,Dose/g,Rattus norvegicus [22],0.35%
same,Dose/g,Rattus norvegicus [23],3.55%
same,Biodistribution,Rattus norvegicus [24],0.08%
same,Biodistribution,Rattus norvegicus [25],0.44%
same,Dose/g,Rattus norvegicus [26],0.22%
